Rows were chosen to be rich in hits. Some 12% of all compounds tested hit in one or more screens of this group.
Autophagy HCS – autophagy modulation, high-content screen; MEF GFP-LC3 puncta imaging; test concentration mostly 10 µM; calls only at 10 µM (by protocol); 0.98% of 190,000 active;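 active = percentage of spot-positive cells more than 3 SD above its plate mean, without a fluorescence outlier flag or 80% toxicity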;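 also: spot-positive cell cutoff set from DMSO-treated cells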
MT stabilizer – microtubule stabilizers in HeLa cells. HeLa tubulin immunostaining HCS, 24 h; share of cells brighter than vehicle mean+2SD. % tubulin-high responders, % at 10 µM. 0.83% of 200,000 active;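 active = plate Z-score above 3 for both tubulin-high and condensed-nucleus cell shares, with cell loss under 80%, at 10 µM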;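 also: anti alpha tubulin signal scored within the nucleus-defined area of each cell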
L major viab – Leishmania major promastigote growth inhibition. Leishmania major promastigotes, resazurin fluorescence viability. inhibition, % at 10 µM. 9% of 200,000 active. AID 1063; in the data active = inhibition above about 50%;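 also: promastigotes grown with compound for 44 hours at 28 °C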
CHOP inh – inhibitors of CHOP induction in ER stress response. CHO-K1 CHOP-promoter luciferase, tunicamycin-induced, 15-18 h. inhibition, % at 10 µM. 3.8% of 220,000 active;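 active = compounds that reduced the stress-induced luciferase reporter signal by more than about 70% of percent inhibition, limit read from the data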;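 also: 0% = tunicamycin plus vehicle and 100% = wells without tunicamycin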
bCat nuc transl – alters nuclear translocation of beta-catenin in HeLa cells; immunofluorescence imaging; nuclear translocation activity, % at 5 µM; 0.3% of 190,000 active; AID 1665;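 active = nuclear translocation activity above 50% at 5 µM, with a well cell count of 50 or more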;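 also: per-cell ratio of nuclear to cytoplasmic median beta-catenin stain intensity; plate controls were DMSO negative control for no effect and GSK-3 inhibitor IX positive control for full effect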
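Test system: HeLa cells, endogenous beta-catenin; Compound: single 5 µM dose plus 0.02–20 µM confirmation series; Times: compound exposure 24 h at 37°C; Signal: fluorescence imaging of beta-catenin antibody stain plus DAPI; Read-out: % activation, nuclear-to-cytoplasmic median beta-catenin signal ratio per cell.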
Dynein cargo inh – blocks dynein driven cargo transport along microtubules; AID 1381; 0.47% of 220,000 active; z-score, hits read low; 3617.4 mouse cells, GR-EGFP nuclear translocation imaging; test concentration mostly 20 µM; stimulated with dexamethasone, 1 µM; hits give low values;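 active = plate z-score of nuclear minus cytoplasmic receptor signal below a set negative limit, without overly bright fluorescence or cell loss, cut at about -3.5 in these data, passing the limit was not always enough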;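 also: z-score of nuclear minus cytoplasmic ring GR-EGFP intensity difference per well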
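Buffer or medium: tet-free, stripped-serum medium; reagent: dexamethasone at 1.0 µM final, 30 min; incubation: 48 h induction, 1 h compound, 30 min dex at 37 °C; measured by: formaldehyde fixation, Hoechst nuclear stain, 10x automated fluorescence imaging; read-out: nuclear-to-cytoplasmic GR-EGFP distribution per well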
Starred values were filed as active, the others as inactive; i = inactive; / = no result given; + = active, no number.

SMILES | Autophagy HCS | MT stabilizer | L major viab | CHOP inh | bCat nuc transl | Dynein cargo inh
COc1cc(/C=N/Nc2ccccn2)ccc1O | / | / | / | -23.4 | 7.6 | -0.381
CCOc1ccc2nc(NC(=S)N(C)C)sc2c1 | + | 1.1 | 80.1* | -218.1 | / | -2.06
COc1ccc(/C=C2\C(=O)N(c3nc(-c4ccc(Br)cc4)cs3)N=C2c2ccccc2)cc1 | i | 1.6 | -0.6 | / | / | -0.898
Cc1cc(/C=C(\C#N)c2nc3ccccc3[nH]2)c(C)n1C | i | 4.4 | 38.5 | 42.4 | 1.1 | 0.112
CC1CCCC(CC(=O)O)(CC(=O)O)C1 (centres undefined) | / | / | / | 6.6 | -0.5 | 0.323
COc1ccccc1C(O)P(=O)(OC1CCCCC1)OC1CCCCC1 (centres undefined) | / | / | / | 5.0 | 1.6 | 0.917
Cc1cc(/C=N/NC(=O)c2ccc(O)cc2)c(C)n1CC(C)C | / | / | / | 0.5 | -1.5 | -0.179
COc1ccc(OCC(=O)N2CCN(c3nnc(-c4ccc(C)cc4)c4ccccc34)CC2)cc1 | / | / | / | 23.2 | -0.5 | -0.0798
COCCOC(=O)c1[nH]c2c(c1C)C(=O)CC(c1ccc(F)cc1)C2 (centres undefined) | i | 21.5* | 14.5 | / | 77.6* | 0.668
O=C(O)CCC(=O)Nc1ccccc1C(=O)NCCc1ccccc1 | i | 5.7 | 55.5* | 3.5 | -0.6 | 0.202
CCOC(=O)c1nnn2c1nc(N1CCCCC1)c1ccccc12 | / | / | / | 4.6 | -0.9 | 0.71
CCOC(=O)/C=C1\Nc2ccccc2OC1=O | i | 5.3 | 64.1* | 4.9 | 8.3 | 0.809
CCN(CC)C(=O)CSC1=C(C#N)C(c2ccco2)C(C(=O)OCCOC)=C(C)N1 (centres undefined) | i | 4.7 | -0.9 | -22.4 | 0.7 | 0.0487
O=c1oc2ccccc2c2c1C(c1ccc(Cl)cc1)Nc1ccc3ccccc3c1-2 (centres undefined) | i | 1.0 | 87.2* | 52.6 | -2.7 | 0.335
N#Cc1cc([N+](=O)[O-])ccc1Oc1cccc(/C=N/NC(=O)c2cccc(Cl)c2)c1 | i | 21.5 | 18.4 | 2.9 | 4.7 | -0.586
COc1ccc(Cn2c(=O)[nH]c3cc(C(=O)N4CCN(Cc5ccccc5)CC4)ccc3c2=O)cc1 | i | 3.6 | 10.4 | 71.8* | 2.2 | -0.924
COc1ccc(-c2onc3ccc(Cl)cc23)cc1 | i | 1.8 | 0.3 | 79.1* | -1.5 | -0.112
Nc1nc(Nc2cccc(F)c2)nc2ccccc12 | i | 2.0 | 89.0* | 20.7 | -4.4 | -0.793
CCC(NS(=O)(=O)c1ccc(C)cc1)C(=O)N1CCC2(O)CCCCC2C1 (centres undefined) | i | 2.6 | -7.3 | 8.5 | / | -0.581
O=C(O)CCCC(=O)Nc1cccc(-c2nc3ccccc3[nH]2)c1 | i | 3.8 | 0.9 | -16.5 | -0.2 | -0.306
Oc1c(N=NC(=S)Nc2ccccc2F)c2ccccc2n1Cc1ccccc1 | i | 2.7 | 95.6* | 7.5 | 1.0 | -0.68
COc1ccc(-n2cnnc2SCC(=O)Nc2cccc(S(=O)(=O)N3CCCCC3)c2)cc1 | i | 2.8 | 3.1 | 9.0 | -0.3 | -0.625
COc1ccc(OCC(=O)Nc2cccc(-c3nc4ccccc4o3)c2)cc1 | i | 4.5 | 0.5 | 74.8* | -5.6 | 0.43
COc1cc(CN2CCN(c3ccccc3F)CC2)c([N+](=O)[O-])cc1OC | i | 1.9 | 42.0 | -9.1 | 2.2 | -0.905
Cn1c(=O)[nH]c(=O)c2c1nc(CN1CCN(c3cccc(Cl)c3)CC1)n2CCc1ccccc1 | i | 3.2 | 15.9 | 81.7* | -1.0 | -0.522
SMILES | Autophagy HCS | MT stabilizer | L major viab | CHOP inh | bCat nuc transl | Dynein cargo inh
O=C(CNc1ccccc1)N/N=C/c1ccc([N+](=O)[O-])o1 | i | 2.2 | 100.0* | -1.0 | / | 0.179
Cc1cc2ncn(/N=C/c3cccnc3)c2cc1C | i | 3.9 | 1.1 | 13.2 | -5.8 | -0.719
CCc1nc(N2CCC(C)CC2)c2oc3ccccc3c2n1 | i | 2.3 | 5.8 | 70.2* | -0.2 | 3.72
CC1Oc2ccccc2N(CC(=O)NCCc2ccccc2)C1=O (centres undefined) | i | 3.4 | -7.9 | 19.8 | -0.6 | 0.949
C=C[C@H]1CN2CCC1C[C@@H]2[C@@H](O)c1ccnc2ccc(OC)cc12 (some centres undefined) | / | / | / | -18.9 | / | /
Oc1ccc(C(c2nnnn2C2CCCC2)N2CCc3ccccc3C2)cc1 (centres undefined) | i | 4.9 | 3.9 | 88.1* | -1.4 | 0.101
COCCNCCOc1ccc(C)cc1[N+](=O)[O-] | i | 3.0 | 1.3 | 19.6 | -1.0 | 0.262
CN(C)c1ccc(/C=C/c2nc3ccccc3s2)cc1 | i | 0.2 | 0.4 | 81.1* | 0.9 | -0.971
